pIC50: −log10 of the molar value. The source made the active and inactive calls. The rule behind the calls is not given here.
What was measured:
[1] = Antiproliferative activity against human HCC827 cells after 72 hrs by SRB method; assay type: functional, cell-based; details: HCC827, 72 h
Method in brief: (§1)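 SRB growth assay: cells exposed to compounds over a 100-fold concentration range for 72 h, then cell number quantified. IC50 calculated from the curves. Means of at least 3 experiments, each run in triplicate.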

[2] = Antiproliferative activity against human H460 cells after 72 hrs by SRB method; assay type: functional, cell-based; details: NCI-H460, 72 h; method in brief: as §1
[3] = Antiproliferative activity against human BxPC3 cells after 72 hrs by SRB method; assay type: functional, cell-based; details: BXPC-3, 72 h; method in brief: as §1
[4] = Ratio of hydroxychloroquine IC50 to compound IC50 for human HCC827 cells; assay type: functional
[5] = Ratio of hydroxychloroquine IC50 to compound IC50 for human H460 cells; assay type: functional
BXPC-3 = experiment: Ratio of hydroxychloroquine IC50 to compound IC50 for human BxPC3 cells; assay type: functional
NCI-H460 [6] = experiment: Inhibition of autophagy in human H460 cells assessed as increase in LC3-2 level at 10 uM after 24 hrs by immunoblot analysis
NCI-H3122 = experiment: Inhibition of autophagy in human NCI-H3122 cells assessed as increase in punctate LC3 expression at 25 to 50 uM after 6 hrs by fluorescence microscopic analysis; assay type: functional, cell-based
Method in brief: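 NCI-H3122 NSCLC cells transfected with a mCherry-EGFP-LC3B tandem reporter, then treated 6 h. Cells fixed and green, red and yellow fluorescent puncta examined by fluorescence microscopy.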

[7] = Inhibition of colony formation in human H460 cells at 6.5 to 100 uM treated for 24 hrs followed by incubation in drug free medium for 10 days by crystal violet staining-based assay relative to hydroxychloroquine; assay type: functional, NCI-H460
Method in brief: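 H460 cells exposed to drug for 24 h, after which medium was replaced with drug-free medium. Colonies grew for another 10 days and were stained with crystal violet.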

NCI-H460 [8] = experiment: Induction of apoptosis in human H460 cells after 24 hrs by annexin-V staining-based flow cytometry; assay type: functional, cell-based
Method in brief: (§2)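 Apoptosis in treated H460 cells was detected by binding of APC-conjugated annexin V to surface phosphatidylserine, measured by flow cytometry. Means ± SD of 3 experiments; p < 0.05 taken as significant.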

NCI-H460 [9] = experiment: Inhibition of autophagy in human H460 cells assessed as increase in p62 level after 24 hrs by immunoblot analysis; assay type: functional, cell-based
Method in brief: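 H460 cells exposed 24 h to a concentration series. Extracts immunoblotted for p62, with actin as loading control.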

NCI-H460 [10] = experiment: Induction of apoptosis in human H460 cells at 25 to 75 uM after 24 hrs by annexin-V staining-based flow cytometry; assay type: functional, cell-based; method in brief: as §2
NCI-H460 [11] = experiment: Inhibition of autophagy in human H460 cells assessed as increase in punctate LC3 level at 10 uM by immunoblot analysis; assay type: functional, cell-based; details: TDE = time-dependent effect
Method in brief: (§3)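 H460 cells treated 24 h across a concentration series, or with 10 μM compound for varying times, or at 10 μM for 24 h. Cell extracts immunoblotted with anti-LC3 to separate LC3-I from autophagosome-bound LC3-II. Actin probed as loading control.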

NCI-H460 [12] = experiment: Inhibition of autophagy in human H460 cells assessed as increase in punctate LC3 level after 24 hrs by immunoblot analysis; assay type: functional, cell-based; method in brief: as §3
[13] = Cytotoxicity against human LN229 cells after 72 hrs by MTT assay; assay type: functional, cell-based; details: LN-229, 72 h
[14] = Cytotoxicity against human 1205 Lu cells after 72 hrs by MTT assay; assay type: functional, cell-based
[15] = Cytotoxicity against human C8161 cells after 72 hrs by MTT assay; assay type: functional, cell-based; details: C8161, 72 h
HT-29 = experiment: Cytotoxicity against human HT-29 cells after 72 hrs by MTT assay; assay type: functional, cell-based; details: HT-29, 72 h
MDA-MB-231 = experiment: Cytotoxicity against human MDA-MB-231 cells after 72 hrs by MTT assay; assay type: functional, cell-based; details: MDA-MB-231, 72 h, pooled result: one value given for 7 cell lines, strains, targets or settings
Homo sapiens = species on record: Homo sapiens; experiment: Cmax in human at 1200 mg; assay type: ADME, organism-based; parameters: dose 1200 mg; details: in vivo

| SMILES | pIC50 [1] | pIC50 [2] | pIC50 [3] | Ratio IC50 [4] | Ratio IC50 [5] | Ratio IC50 (BXPC-3) | also measured |
| --- | --- | --- | --- | --- | --- | --- | --- |
| CN(CCNCc1cn(CCn2c(=O)[nH]c3ccccc3c2=O)nn1)CCNc1ccnc2cc(Cl)ccc12 | < 3.70 | 3.83 | – | – | – | – | – |
| Clc1ccc2c(NCCNCc3cn(-c4ccnc5cc(Cl)ccc45)nn3)ccnc2c1 | 4.80 | 4.68 | 4.85 | 3.2 | 3.2 | 3.2 | – |
| CN(CCNCc1cn(CC(=O)O)nn1)CCNc1ccnc2cc(Cl)ccc12 | < 3.70 | < 3.70 | – | – | – | – | – |
| CN(CCNCc1cn(Cc2ccccc2)nn1)CCNc1ccnc2cc(Cl)ccc12 | 4.80 | 4.49 | 5.01 | 3.1 | 3.1 | 3.1 | – |
| CN(CCNCc1cn(Cc2ccc(Cl)cc2)nn1)CCNc1ccnc2cc(Cl)ccc12 | 5.12 | 4.96 | 5.24 | 7 | 7 | 7 | inhibition (NCI-H460 [6]): Active; inhibition (NCI-H3122): Active; Ratio [7]: >10; Activity (NCI-H460 [8]): Dose-dependent effect; inhibition (NCI-H460 [9]): Dose-dependent effect; Activity (NCI-H460 [10]): Active; inhibition (NCI-H460 [11]): tde; inhibition (NCI-H460 [12]): Dose-dependent effect |
| CN(CCNCc1cn(-c2ccnc3cc(Cl)ccc23)nn1)CCNc1ccnc2cc(Cl)ccc12 | 4.74 | 4.80 | 5.06 | 3.9 | 3.9 | 3.9 | – |
| CN(CCNCc1cn(-c2ccccc2Cl)nn1)CCNc1ccnc2cc(Cl)ccc12 | 4.92 | 4.70 | 4.96 | 4 | 4 | 4 | – |
| CN(CCNCc1cn(C(C)(C)C)nn1)CCNc1ccnc2cc(Cl)ccc12 | 4.25 | 4.10 | 4.41 | – | – | – | – |
| CN(CCNCc1cn(CC(=O)Nc2cccc3ccc(O)cc23)nn1)CCNc1ccnc2cc(Cl)ccc12 | 4.07 | 4.17 | – | – | – | – | – |
| CN(CCNCc1cn(Cc2nc3ccccc3[nH]2)nn1)CCNc1ccnc2cc(Cl)ccc12 | 3.79 | 3.92 | – | – | – | – | – |
| CN(CCNCc1cn(-c2ccccc2)nn1)CCNc1ccnc2cc(Cl)ccc12 | 4.59 | 4.60 | 5.00 | 2.9 | 2.9 | 2.9 | – |
| Clc1ccc2c(-n3cc(CNCc4cn(-c5ccnc6cc(Cl)ccc56)nn4)nn3)ccnc2c1 | 4.14 | 4.15 | 4.11 | – | – | – | – |
| CN(CCNCc1cn(-c2ccc(F)cc2)nn1)CCNc1ccnc2cc(Cl)ccc12 | 4.72 | 4.47 | 4.92 | 2.8 | 2.8 | 2.8 | – |
| CN(CCNCc1cn(CCCn2nn[nH]c2=O)nn1)CCNc1ccnc2cc(Cl)ccc12 | < 3.70 | < 3.70 | – | – | – | – | – |
| CN(CCNCc1cn(CCc2c[nH]c3ccccc23)nn1)CCNc1ccnc2cc(Cl)ccc12 | 5.07 | 4.92 | 5.12 | 6 | 6 | 6 | – |
| CN(CCNCc1cn(-c2nc3ccccc3[nH]2)nn1)CCNc1ccnc2cc(Cl)ccc12 | 4.49 | 4.48 | 4.80 | 2.1 | 2.1 | 2.1 | – |
| CN(CCNCc1cn(-c2cccc(Cl)c2)nn1)CCNc1ccnc2cc(Cl)ccc12 | 5.03 | 4.77 | 4.92 | 4.7 | 4.7 | 4.7 | – |
| CN(CCNCc1cn(-c2ccc(Cl)cc2)nn1)CCNc1ccnc2cc(Cl)ccc12 | 5.02 | 4.85 | 5.04 | 5.2 | 5.2 | 5.2 | – |
| CN(CCNCc1cn(CCCO)nn1)CCNc1ccnc2cc(Cl)ccc12 | < 3.70 | < 3.70 | – | – | – | – | – |
| CN(CCNCc1cn(CCC(=O)Nc2ccccn2)nn1)CCNc1ccnc2cc(Cl)ccc12 | < 3.70 | < 3.70 | – | – | – | – | – |
| CN(CCNc1ccnc2cc(Cl)ccc12)Cc1cn(-c2ccnc3cc(Cl)ccc23)nn1 | 4.74 | 4.54 | 4.80 | 2.7 | 2.7 | 2.7 | – |
| CCN(CC)CCCC(C)Nc1ccnc2cc(Cl)ccc12 (stereo not given) [CHLOROQUINE] | 4.12 | 4.28 | 4.60 | 1.2 | 1.2 | 1.2 | pIC50 [13]: 5.44; pIC50 [14]: 5.44; pIC50 [15]: 5.44; pIC50 (HT-29): 5.44; Activity (NCI-H460 [10]): Active |
| CN(CCNCc1cn(CCc2ccccc2)nn1)CCNc1ccnc2cc(Cl)ccc12 | 4.82 | 4.62 | 4.89 | 3.2 | 3.2 | 3.2 | – |
| CN(CCNCc1cn(Cc2ccc(Br)cc2)nn1)CCNc1ccnc2cc(Cl)ccc12 | 5.03 | 4.92 | 5.06 | 5.7 | 5.7 | 5.7 | – |
| CCN(CC)CCNc1ccc(C)c2sc3ccccc3c(=O)c12 [LUCANTHONE] | – | – | – | – | – | – | pIC50 (MDA-MB-231): 5.24 |
| CN(CCNCc1cn(-c2ccc(Br)cc2)nn1)CCNc1ccnc2cc(Cl)ccc12 | 4.96 | 4.82 | 5.10 | 5 | 5 | 5 | – |
| CN(CCNCc1cn(Cc2nc3cc(Cl)ccc3[nH]2)nn1)CCNc1ccnc2cc(Cl)ccc12 | 4.19 | 4.23 | 4.36 | – | – | – | – |
| CCN(CCO)CCCC(C)Nc1ccnc2cc(Cl)ccc12 (stereo not given) [HYDROXYCHLOROQUINE] | 4.19 | 4.13 | 4.48 | – | – | – | inhibition (NCI-H460 [6]): Active; inhibition (NCI-H3122): Active; inhibition (NCI-H460 [9]): Dose-dependent effect; Activity (NCI-H460 [10]): Active; inhibition (NCI-H460 [11]): tde; inhibition (NCI-H460 [12]): Dose-dependent effect; Cmax (Homo sapiens): 7 µM |
| C#CCNCCN(C)CCNc1ccnc2cc(Cl)ccc12 | 3.98 | 4.16 | – | – | – | – | – |

— ChEMBL document CHEMBL3421580, “Discovery of autophagy inhibitors with antiproliferative activity in lung and pancreatic cancer cells” (ACS Med Chem Lett, 2015)
